PMC9352332 (ACS Omega, 2022)

Legend:
[1] = test system: advanced glycation end products (AGEs); test: Bovine serum albumin glycation; format: biochemical; conditions: BSA 1 mg mL–1, 0.5 M glucose, test compound (1 mM), pH 7.4, 50 °C, 4 days; AG positive control 100 μM
In short: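 BSA and glucose were incubated in 0.1 M PBS, in the dark, with or without test compound. AGE fluorescence was read at excitation 350 nm and emission 460 nm. Percent inhibition was calculated from the glucose-dependent fluorescence increase (BSA ± glucose), compared with the BSA + glucose signal with or without test compound. A vehicle served as the negative control. Values are mean ± S.E.M. of three independent incubations, with Student t-test vs aminoguanidine.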

[2] = DPPH free-radical scavenging; conditions: DPPH 0.025 mg mL–1 in methanol, 100 μM test compound, 517 nm
In short: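 Test compound mixed with methanolic DPPH and read spectrophotometrically. Percent scavenging is calculated from absorbance of sample relative to control. Ascorbic acid is the positive control.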

ALR2 = ALR2 (Homo sapiens, UniProt P15121); test: ALR2 in vitro enzyme inhibition assay; format: biochemical; conditions: for selectivity of inhibition, ALR2 versus ALR1 (in words): judged from ALR1 and ALR2 in vitro inhibition data
ALR1 = ALR1 (Bos taurus, UniProt Q3ZCJ2); test: ALR1 in vitro enzyme inhibition assay; format: biochemical, calf
In short: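 Enzyme in sodium phosphate buffer pH 6.2, preincubated 10 min at 32 °C with test compound and substrate, without NADPH. Reaction started with NADPH and followed for 5 min. Absorbance read before and after cofactor addition gives % inhibition. Compound dissolved in DMSO and diluted in water to 0.1% DMSO in assay. Valproic acid is the standard. IC50 from nonlinear regression of log concentration vs remaining activity.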

Sequence of ALR1 (Q3ZCJ2 whole entry): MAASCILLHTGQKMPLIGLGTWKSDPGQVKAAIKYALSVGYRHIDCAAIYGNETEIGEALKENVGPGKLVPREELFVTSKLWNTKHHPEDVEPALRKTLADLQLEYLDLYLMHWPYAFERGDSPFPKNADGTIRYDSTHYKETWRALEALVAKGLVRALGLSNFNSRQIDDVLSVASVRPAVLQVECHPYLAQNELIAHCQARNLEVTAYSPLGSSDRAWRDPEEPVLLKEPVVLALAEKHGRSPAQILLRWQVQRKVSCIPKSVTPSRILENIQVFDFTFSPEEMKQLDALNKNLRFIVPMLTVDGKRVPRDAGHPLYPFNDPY

Cc1ccc(O)c(C=NNC(=S)Nc2ccc(F)cc2F)c1 [3j, N-(2,4-Difluorophenyl)-2-(2-hydroxy-5-methylbenzylidene)hydrazinecarbothioamide]
% inhibition of AGEs (advanced glycation end-product formation) [1]: 61.60%
% FRSA (percent free-radical scavenging activity) [2]: 66.57%
IC50 (ALR2): 4.95 ± 0.066 µM
selectivity of inhibition, ALR2 versus ALR1 (in words) (ALR2): strong and selective inhibition of ALR2

Cc1ccc(O)c(C=NNC(=S)Nc2c(C)cccc2C)c1 [3i, N-(2,6-Dimethylphenyl)-2-(2-hydroxy-5-methylbenzylidene)hydrazinecarbothioamide]
% inhibition of AGEs (advanced glycation end-product formation) [1]: 64.41%
% FRSA (percent free-radical scavenging activity) [2]: 71.34%
IC50 (ALR2): 2.06 ± 0.057 µM
selectivity of inhibition, ALR2 versus ALR1 (in words) (ALR2): strong but nonselective inhibition of ALR1 and ALR2
IC50 (ALR1): 2.14 ± 0.031 µM

Cc1ccc(O)c(C=NNC(=S)Nc2cccc(F)c2)c1 [3k, N-(3-Fluorophenyl)-2-(2-hydroxy-5-methylbenzylidene)hydrazinecarbothioamide]
% FRSA (percent free-radical scavenging activity) [2]: 53.88%
IC50 (ALR2): 14.03 ± 0.047 µM
selectivity of inhibition, ALR2 versus ALR1 (in words) (ALR2): strong and selective inhibition of ALR2

Cc1ccc(O)c(C=NNC(=S)NC2CCCCC2)c1 [3f, N-Cyclohexyl-2-(2-hydroxy-5-methylbenzylidene)hydrazinecarbothioamide]
% inhibition of AGEs (advanced glycation end-product formation) [1]: 59.86%
% FRSA (percent free-radical scavenging activity) [2]: 57.84%

Cc1ccc(O)c(C=NNC(=S)Nc2ccccc2C)c1 [3m, 2-(2-Hydroxy-5-methylbenzylidene)-N-(o-tolyl)hydrazinecarbothioamide]
% inhibition of AGEs (advanced glycation end-product formation) [1]: 53.08%
% FRSA (percent free-radical scavenging activity) [2]: 63.87%
IC50 (ALR2): 1.96 ± 0.029 µM
selectivity of inhibition, ALR2 versus ALR1 (in words) (ALR2): strong but nonselective inhibition of ALR1 and ALR2
IC50 (ALR1): 4.57 ± 0.076 µM

N=C(N)NN [6-AG, 6-Aminoguanidine, reference compound]
% inhibition of AGEs (advanced glycation end-product formation) [1]: 79.34%

COc1cccc(NC(=S)NN=Cc2cc(C)ccc2O)c1 [3c, 2-(2-Hydroxy-5-methylbenzylidene)-N-(3-methoxyphenyl)hydrazinecarbothioamide]
% inhibition of AGEs (advanced glycation end-product formation) [1]: 66.40%
% FRSA (percent free-radical scavenging activity) [2]: 65.67%
IC50 (ALR2): 1.42 ± 0.024 µM
selectivity of inhibition, ALR2 versus ALR1 (in words) (ALR2): strong and selective inhibition of ALR2

Cc1ccc(NC(=S)NN=Cc2cc(C)ccc2O)c(C)c1 [3b, N-(2,4-Dimethylphenyl)-2-(2-hydroxy-5-methylbenzylidene)hydrazinecarbothioamide]
% inhibition of AGEs (advanced glycation end-product formation) [1]: 50.78%
% FRSA (percent free-radical scavenging activity) [2]: 63.24%
IC50 (ALR2): 2.55 ± 0.021 µM
selectivity of inhibition, ALR2 versus ALR1 (in words) (ALR2): strong and selective inhibition of ALR2

Cc1ccc(NC(=S)NN=Cc2cc(C)ccc2O)cc1 [3h, 2-(2-Hydroxy-5-methylbenzylidene)-N-(p-tolyl)hydrazinecarbothioamide]
% FRSA (percent free-radical scavenging activity) [2]: 64.94%
IC50 (ALR2): 3.8 ± 0.072 µM
selectivity of inhibition, ALR2 versus ALR1 (in words) (ALR2): strong but nonselective inhibition of ALR1 and ALR2
IC50 (ALR1): 15.8 ± 0.027 µM

Cc1ccc(O)c(C=NNC(=S)Nc2ccc(C(C)C)cc2)c1 [3n, 2-(2-Hydroxy-5-methylbenzylidene)-N-(4-isopropylphenyl)hydrazinecarbothioamide]
% inhibition of AGEs (advanced glycation end-product formation) [1]: 68.66%
% FRSA (percent free-radical scavenging activity) [2]: 55.93%
IC50 (ALR2): 3.11 ± 0.038 µM
selectivity of inhibition, ALR2 versus ALR1 (in words) (ALR2): strong and selective inhibition of ALR2

Cc1ccc(O)c(C=NNC(=S)Nc2ccccc2)c1 [3a, 2-(2-Hydroxy-5-methylbenzylidene)-N-phenylhydrazinecarbothioamide]
% inhibition of AGEs (advanced glycation end-product formation) [1]: 59.12%
% FRSA (percent free-radical scavenging activity) [2]: 56.78%
IC50 (ALR2): 4.99 ± 0.035 µM
selectivity of inhibition, ALR2 versus ALR1 (in words) (ALR2): strong but nonselective inhibition of ALR1 and ALR2
IC50 (ALR1): 5.13 ± 0.037 µM

Cc1ccc(O)c(C=NNC(=S)NCc2ccc(Cl)cc2)c1 [3d, N-(4-Chlorobenzyl)-2-(2-hydroxy-5-methylbenzylidene)hydrazinecarbothioamide]
% inhibition of AGEs (advanced glycation end-product formation) [1]: 62.81%
% FRSA (percent free-radical scavenging activity) [2]: 61.34%

Cc1ccc(O)c(C=NNC(=S)NCCc2ccccc2)c1 [3o, 2-(2-Hydroxy-5-methylbenzylidene)-N-phenethylhydrazinecarbothioamide]
% FRSA (percent free-radical scavenging activity) [2]: 68.56%
IC50 (ALR2): 12.15 ± 0.083 µM
selectivity of inhibition, ALR2 versus ALR1 (in words) (ALR2): strong and selective inhibition of ALR2

Cc1ccc(O)c(C=NNC(=S)Nc2ccc(Br)cc2)c1 [3g, N-(4-Bromophenyl)-2-(2-hydroxy-5-methylbenzylidene)hydrazinecarbothioamide]
% inhibition of AGEs (advanced glycation end-product formation) [1]: 51.33%
% FRSA (percent free-radical scavenging activity) [2]: 53.56%
IC50 (ALR2): 8.37 ± 0.062 µM
selectivity of inhibition, ALR2 versus ALR1 (in words) (ALR2): strong and selective inhibition of ALR2

Cc1ccc(O)c(C=NNC(=S)NCc2ccccc2)c1 [3e, N-Benzyl-2-(2-hydroxy-5-methylbenzylidene)hydrazinecarbothioamide]
% inhibition of AGEs (advanced glycation end-product formation) [1]: 56.73%
% FRSA (percent free-radical scavenging activity) [2]: 65.66%

Cc1ccc(O)c(C=NNC(=S)Nc2ccc(N(C)C)cc2)c1 [3p, N-(4-(Dimethylamino)phenyl)-2-(2-hydroxy-5-methylbenzylidene)hydrazinecarbothioamide]
% inhibition of AGEs (advanced glycation end-product formation) [1]: 64.81%
% FRSA (percent free-radical scavenging activity) [2]: 71.53%
IC50 (ALR2): 10.67 ± 0.064 µM
selectivity of inhibition, ALR2 versus ALR1 (in words) (ALR2): strong and selective inhibition of ALR2

Cc1ccc(O)c(C=NNC(=S)Nc2ccc(Cl)cc2)c1 [3l, N-(4-Chlorophenyl)-2-(2-hydroxy-5-methylbenzylidene)hydrazinecarbothioamide]
% inhibition of AGEs (advanced glycation end-product formation) [1]: 56.61%
% FRSA (percent free-radical scavenging activity) [2]: 62.44%
IC50 (ALR2): 3.8 ± 0.027 µM
selectivity of inhibition, ALR2 versus ALR1 (in words) (ALR2): strong and selective inhibition of ALR2
